Measured values published in ChEMBL document CHEMBL1667841, “Furoxan nitric oxide donor coupled chrysin derivatives: synthesis and vasculoprotection” (Bioorg Med Chem Lett, 2011).

Experiments:
[1] = biological target: Aldo-keto reductase family 1 member B1 (Homo sapiens, UniProt P15121); test: Inhibition of aldose reductase by spectrophotometric analysis
[2] = Inhibition of advanced glycation end product formation in phosphate buffered saline at pH 7.4 after 14 days by fluorospectrophotometry; format: physicochemical
[3] = Induction of NO release in phosphate buffered saline of pH 7.4 at 10^-4 M after 1 hr by Griess assay in presence of L-cysteine; format: physicochemical; conditions: buffer, pH 7.4, 1 h, 100 µM
In short: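 Compound at 10^-4 M final in 1:1 v/v 50 mM PBS (pH 7.4)/MeOH containing 5 × 10^-4 M L-cysteine, 1 h at 37 °C; mixture treated with Griess reagent, 10 min at room temperature, absorbance 540 nm. Nitrite quantified against sodium nitrite standards (10–80 nmol/mL); expressed as % of theoretical 1 mol NO/mol compound, n = 3.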

| IC50 [1] [nM] | IC50 [2] [nM] | Activity [3] [%] | Compound |
| --- | --- | --- | --- |
| 400 |  |  | O=C(COc1cc(O)c2c(=O)cc(-c3ccccc3)oc2c1)OCc1ccc(OCc2c(-c3ccccc3)no[n+]2[O-])cc1 |
| 900 |  |  | CC(=O)Oc1cc(OCC(=O)OCc2c(-c3ccccc3)no[n+]2[O-])cc2oc(-c3ccccc3)cc(=O)c12 |
| 750 |  |  | O=C(COc1cc(O)c2c(=O)cc(-c3ccccc3)oc2c1)OCc1c(-c2ccccc2)no[n+]1[O-] |
| ≥ 10000 |  |  | [O-][n+]1onc(-c2ccccc2)c1CO |
| 7780 | 63500 |  | O=c1cc(-c2ccccc2)oc2cc(O)cc(O)c12 [CHRYSIN] |

Second part, the molecule before the results:

| Compound | IC50 [1] [nM] | IC50 [2] [nM] | Activity [3] [%] |
| --- | --- | --- | --- |
| O=C(COc1cc(O)c2c(=O)cc(-c3ccccc3)oc2c1)OCc1cccc(OCc2c(-c3ccccc3)no[n+]2[O-])c1 | 220 |  |  |
| CC(=O)Oc1cc(OCC(=O)OCc2cccc(OCc3c(-c4ccccc4)no[n+]3[O-])c2)cc2oc(-c3ccccc3)cc(=O)c12 | 1620 | 26400 | 1.89 |
| CC(=O)Oc1cc(OCC(=O)OCc2ccc(OCc3c(-c4ccccc4)no[n+]3[O-])cc2)cc2oc(-c3ccccc3)cc(=O)c12 | 1930 |  |  |
| N=C(N)NN [PIMAGEDINE] |  | 826000 |  |
